According to ChEMBL document CHEMBL2390857 (J Med Chem, 2013):
pIC50: −log10 of the molar value. Calls of active or inactive are those of the source. The rule behind the calls is not given here.

Experiments:
LNCaP [1] = assay: Cytotoxicity against human LNCAP cells after 7 days by MTT assay; type: functional; settings: 168 h
[2] = Down regulation of full length AR expression in human CWR22Rv1 by Western blotting analysis; type: functional; settings: CWR22R
Summary of the method: (§1)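 CWR22Rv1 cells, which carry endogenous splice variant AR-3, exposed to 15 μM compound for 24 h. Lysates prepared in RIPA buffer with inhibitors and separated by SDS-PAGE. Full-length AR and AR-3 detected with specific antibodies by chemiluminescence, normalized to β-actin. Blots done in duplicate or triplicate.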

[3] = Down regulation of truncated AR-3 expression in human CWR22Rv1 by Western blotting analysis; type: functional; settings: CWR22R; summary of the method: as §1
LNCaP [4] = assay: Down regulation of AR protein expression in human LNCAP cells at 15 uM after 24 hrs by Western blotting analysis; type: functional, cell-based
Summary of the method: (§2)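 LNCaP cells exposed to 15 μM compound for 24 h. Whole-cell lysates made in RIPA buffer with protease and phosphatase inhibitors, protein measured by Bradford, run on SDS-PAGE and transferred to nitrocellulose. AR probed, bands detected by chemiluminescence and normalized to β-actin by densitometry. Blots run in duplicate or triplicate.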

CWR22R = assay: Induction of apoptosis in human CWR22Rv1 cells assessed as induction of PARP cleavage; type: functional, cell-based
LNCaP [5] = assay: Induction of apoptosis in human LNCAP cells assessed as induction of PARP cleavage; type: functional, cell-based
LNCaP [6] = assay: Upregulation of AR protein expression in human LNCAP cells at 15 uM after 24 hrs by Western blotting analysis; type: functional, cell-based; summary of the method: as §2
LNCaP [7] = assay: Down regulation of AR protein expression in human LNCAP cells at 5 uM after 48 hrs by DAPI staining-based immunocytochemical analysis; type: functional, cell-based
Summary of the method: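 LNCaP cells on chamber slides (0.025 × 10^6 per well) for 12 h, then 5 μM compound for 48 h. Fixed in 3.7% formaldehyde, permeabilized with 0.25% Triton, blocked in 5% BSA/0.5% NP40. Anti-AR (1:600) applied overnight, then Alexa Fluor 488 anti-rabbit IgG (1:1000) for 1 h, DAPI nuclear counterstain. Imaged by fluorescence microscopy.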

[8] = biological target: T1, Androgen receptor (Homo sapiens) (UniProt P10275); assay: Displacement of [3H]R1881 from AR in human LNCaP cells at 0.1 nM to 30000 nM after 2 hrs by scintillation counting analysis; type: cell-based
T1 sequence (whole entry): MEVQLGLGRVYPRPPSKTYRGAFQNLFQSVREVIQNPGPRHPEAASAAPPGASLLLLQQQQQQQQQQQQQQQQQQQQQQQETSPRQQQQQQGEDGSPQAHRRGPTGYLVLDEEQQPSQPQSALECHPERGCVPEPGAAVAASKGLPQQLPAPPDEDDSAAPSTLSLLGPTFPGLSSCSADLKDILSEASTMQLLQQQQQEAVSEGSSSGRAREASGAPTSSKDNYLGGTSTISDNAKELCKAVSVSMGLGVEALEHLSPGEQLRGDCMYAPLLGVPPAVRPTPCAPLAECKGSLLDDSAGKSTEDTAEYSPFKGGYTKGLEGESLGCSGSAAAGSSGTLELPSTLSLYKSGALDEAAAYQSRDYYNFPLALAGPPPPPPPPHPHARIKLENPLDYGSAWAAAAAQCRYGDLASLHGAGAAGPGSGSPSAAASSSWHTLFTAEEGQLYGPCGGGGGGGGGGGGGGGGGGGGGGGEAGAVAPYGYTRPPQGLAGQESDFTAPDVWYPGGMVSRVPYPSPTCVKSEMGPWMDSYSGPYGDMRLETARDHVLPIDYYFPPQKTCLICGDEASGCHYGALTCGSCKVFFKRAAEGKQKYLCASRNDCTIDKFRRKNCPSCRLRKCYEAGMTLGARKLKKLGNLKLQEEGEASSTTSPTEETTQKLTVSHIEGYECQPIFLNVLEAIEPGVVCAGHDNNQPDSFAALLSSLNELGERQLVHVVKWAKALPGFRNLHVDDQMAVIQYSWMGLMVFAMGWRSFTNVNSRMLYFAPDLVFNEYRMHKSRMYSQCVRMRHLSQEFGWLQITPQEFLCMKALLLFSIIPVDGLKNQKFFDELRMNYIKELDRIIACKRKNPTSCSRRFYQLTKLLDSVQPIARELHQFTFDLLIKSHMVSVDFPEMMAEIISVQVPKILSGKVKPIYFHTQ
Summary of the method: (§3)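 Whole-cell competitive binding in LNCaP cells plated on poly-L-lysine-coated wells (2–3 × 10^5 per well) in steroid-free medium. […] Incubated 2 h at 37 °C, washed, solubilized in SDS/glycerol DPBS, radioactivity counted by scintillation.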

[9] = biological target: T1, Androgen receptor (Homo sapiens); assay: Displacement of [3H]R1881 from AR in human LNCaP cells at 30 uM after 2 hrs by scintillation counting analysis; type: cell-based; summary of the method: as §3
[10] = biological target: T2, Steroid 17-alpha-hydroxylase/17,20 lyase (Homo sapiens, UniProt P05093); assay: Inhibition of human truncated CYP17A1 expressed in Escherichia coli
T2 sequence (P05093 whole entry): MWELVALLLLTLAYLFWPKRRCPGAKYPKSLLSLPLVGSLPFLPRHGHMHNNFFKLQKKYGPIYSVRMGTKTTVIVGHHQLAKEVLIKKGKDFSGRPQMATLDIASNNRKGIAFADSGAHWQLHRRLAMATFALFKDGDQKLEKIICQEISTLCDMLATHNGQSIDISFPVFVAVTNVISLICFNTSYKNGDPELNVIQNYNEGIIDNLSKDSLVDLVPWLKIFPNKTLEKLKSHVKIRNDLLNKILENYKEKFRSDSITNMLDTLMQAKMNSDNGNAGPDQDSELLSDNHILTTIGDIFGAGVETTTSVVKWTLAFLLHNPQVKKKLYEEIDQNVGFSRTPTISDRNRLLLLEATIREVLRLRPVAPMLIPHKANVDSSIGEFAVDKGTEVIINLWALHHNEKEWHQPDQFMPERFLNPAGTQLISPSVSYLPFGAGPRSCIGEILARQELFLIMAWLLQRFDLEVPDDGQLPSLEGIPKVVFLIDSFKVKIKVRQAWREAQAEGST
Summary of the method: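 Purified truncated human CYP17A1 (CYP171dH), expressed in E. coli, assayed for 17α-hydroxylase activity following a previously reported procedure. […] Reference CYP17 inhibitors were run in the same system as positive controls.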

SMILES: C[C@]12CC/C(=N\O)C=C1CC[C@@H]1[C@@H]2CC[C@]2(C)C(n3cnc4ccccc43)=CC[C@@H]12
- GI50 (LNCaP [1]): 2.03 µM

SMILES: C[C@]12CC/C(=N/O)C=C1CC[C@@H]1[C@@H]2CC[C@]2(C)C(n3cnc4ccccc43)=CC[C@@H]12
- GI50 (LNCaP [1]): 1.95 µM

SMILES: C[C@]12CC[C@H](OS(C)(=O)=O)CC1=CC[C@@H]1[C@@H]2CC[C@]2(C)C(n3cnc4ccccc43)=CC[C@@H]12
- GI50 (LNCaP [1]): 42.1 µM

SMILES: COc1ccc(NCC2=C(n3cnc4ccccc43)[C@@]3(C)CC[C@H]4[C@@H](CC=C5C[C@@H](O)CC[C@@]54C)[C@@H]3C2)cc1OC
- GI50 (LNCaP [1]): > 100 µM
- Activity [2]: Active
- Activity [3]: Active

SMILES: Cc1nccn1C(=O)O[C@H]1CC[C@@]2(C)C(=CC[C@@H]3[C@@H]2CC[C@]2(C)C(n4cnc5ccccc54)=CC[C@@H]32)C1
- Activity (LNCaP [4]): Active
- GI50 (LNCaP [1]): 5.34 µM
- Activity (CWR22R): Active
- Activity (LNCaP [5]): Active

SMILES: CC1(O)C=C2CC[C@@H]3[C@H](CC[C@]4(C)C(n5cnc6ccccc65)=CC[C@@H]34)[C@@]2(C)CC1 (mixture of isomers)
- GI50 (LNCaP [1]): 13.3 µM

SMILES: CNC(=O)c1ccc(N2C(=S)N(c3ccc(C#N)c(C(F)(F)F)c3)C(=O)C2(C)C)cc1F
- Activity [2]: inactive
- Activity [3]: inactive

SMILES: C[C@]12CC[C@H](OC(=O)n3cncn3)CC1=CC[C@@H]1[C@@H]2CC[C@]2(C)C(n3cnc4ccccc43)=CC[C@@H]12
- GI50 (LNCaP [1]): 6.67 µM
- Activity (LNCaP [6]): Active

SMILES: C[C@]12CCC(=O)C=C1CC[C@@H]1[C@@H]2CC[C@]2(C)C(n3cnc4ccccc43)=CC[C@@H]12
- Activity (LNCaP [4]): Active
- GI50 (LNCaP [1]): 2.64 µM
- Activity [2]: Active
- Activity [3]: Active
- Activity (CWR22R): Active
- Activity (LNCaP [5]): Active

SMILES: C[C@]12CC[C@H](OC(=O)Cc3cccc(CC(=O)O)c3)CC1=CC[C@@H]1[C@@H]2CC[C@]2(C)C(n3cnc4ccccc43)=CC[C@@H]12
- GI50 (LNCaP [1]): 7.78 µM

SMILES: Cc1cc2ncn(C3=CC[C@H]4[C@@H]5CC=C6C[C@@H](O)CC[C@]6(C)[C@H]5CC[C@]34C)c2cc1C
- GI50 (LNCaP [1]): 47.7 µM
- Activity (LNCaP [6]): Active

SMILES: C[C@]12CC[C@H](O)CC1=CC[C@@H]1[C@@H]2CC[C@]2(C)C(n3cnc4ccccc43)=CC[C@@H]12 [GALETERONE]
- Activity (LNCaP [4]): Active
- GI50 (LNCaP [1]): 3.35 µM
- Activity [2]: Active
- Activity [3]: Active
- Activity (CWR22R): Active
- Activity (LNCaP [7]): Active
- Activity (LNCaP [5]): Active

SMILES: C[C@]12CC[C@H](O)CC1=CC[C@@H]1[C@@H]2CC[C@]2(C)C(n3cnc4ccccc43)=C(CNc3ccccc3)C[C@@H]12
- GI50 (LNCaP [1]): 22.1 µM

SMILES: C[C@]12CC/C(=N\OCc3ccccc3)C=C1CC[C@@H]1[C@@H]2CC[C@]2(C)C(n3cnc4ccccc43)=CC[C@@H]12 (mixture of isomers)
- GI50 (LNCaP [1]): 5.57 µM

SMILES: CO/N=C1/C=C2CC[C@@H]3[C@H](CC[C@]4(C)C(n5cnc6ccccc65)=CC[C@@H]34)[C@@]2(C)CC1 (mixture of isomers)
- GI50 (LNCaP [1]): 3.38 µM

SMILES: C[C@]12CC[C@H](O)CC1=CC[C@@H]1[C@@H]2CC[C@]2(C)C(n3cnc4cc5ccccc5cc43)=CC[C@@H]12
- GI50 (LNCaP [1]): 37.1 µM
- Activity (LNCaP [6]): Active

SMILES: Cc1ccc(S(=O)(=O)O[C@H]2CC[C@@]3(C)C(=CC[C@@H]4[C@@H]3CC[C@]3(C)C(n5cnc6ccccc65)=CC[C@@H]43)C2)cc1
- GI50 (LNCaP [1]): 47.2 µM

SMILES: C[C@]12CC[C@H](O)CC1=CC[C@@H]1[C@@H]2CC[C@]2(C)C(n3c(Cl)nc4ccccc43)=CC[C@@H]12
- GI50 (LNCaP [1]): 10.1 µM

SMILES: COc1ccc2ncn(C3=CC[C@H]4[C@@H]5CC=C6C[C@@H](O)CC[C@]6(C)[C@H]5CC[C@]34C)c2c1
- GI50 (LNCaP [1]): 4.26 µM

SMILES: C[C@]12CC[C@H](O)CC1=CC[C@@H]1[C@@H]2CC[C@]2(C)C(n3ccc4ccccc43)=CC[C@@H]12
- GI50 (LNCaP [1]): > 100 µM
- Activity (LNCaP [6]): Active
- inhibition [8]: Active

SMILES: C[C@]12CC[C@H](O)CC1=CC[C@@H]1[C@@H]2CC[C@]2(C)C(n3cnc4c(Cl)ncnc43)=CC[C@@H]12
- GI50 (LNCaP [1]): 13.5 µM

SMILES: C[C@]12CC[C@H](OC(=O)COCC(=O)O)CC1=CC[C@@H]1[C@@H]2CC[C@]2(C)C(n3cnc4ccccc43)=CC[C@@H]12
- GI50 (LNCaP [1]): 9.13 µM

SMILES: C[C@]12CCC(=O)CC1=CC[C@@H]1[C@@H]2CC[C@]2(C)C(n3cnc4ccccc43)=CC[C@@H]12
- GI50 (LNCaP [1]): 16 µM

SMILES: C[C@]12CC[C@H](OC(=O)n3ccnc3)CC1=CC[C@@H]1[C@@H]2CC[C@]2(C)C(n3cnc4ccccc43)=CC[C@@H]12
- Activity (LNCaP [4]): Active
- GI50 (LNCaP [1]): 0.87 µM
- Activity [2]: Active
- Activity [9]: 20%
- Activity [3]: Active
- Activity (CWR22R): Active
- Activity (LNCaP [7]): Active
- Activity (LNCaP [5]): Active

SMILES: C[C@]12CC[C@H](OC(=O)C3CC=CCC3C(=O)O)CC1=CC[C@@H]1[C@@H]2CC[C@]2(C)C(n3cnc4ccccc43)=CC[C@@H]12 (some centres not stated)
- GI50 (LNCaP [1]): 8.22 µM

SMILES: CC(C)CCNCC1=C(n2cnc3ccccc32)[C@@]2(C)CC[C@H]3[C@@H](CC=C4C[C@@H](O)CC[C@@]43C)[C@@H]2C1
- GI50 (LNCaP [1]): 18.3 µM

SMILES: C[C@]12CC[C@H](O)CC1C=C[C@@H]1[C@@H]2CC[C@]2(C)C(c3cccnc3)=CC[C@@H]12 (some centres not stated)
- GI50 (LNCaP [1]): 1.97 µM
- pIC50 [10]: 6.69
